Measurements: ChEMBL document CHEMBL4257504, “Tricyclic xanthine derivatives containing a basic substituent: adenosine receptor affinity and drug-related properties” (Medchemcomm, 2018)
≈ marks a conversion by molar mass, not a printed value.

Experiments:
Adenosine receptor A3 [1] = target: T1, Adenosine receptor A3 (Homo sapiens, UniProt P0DMS8); experiment: Binding affinity to human adenosine A3 receptor by radioligand displacement assay
T1 sequence (P0DMS8 whole entry): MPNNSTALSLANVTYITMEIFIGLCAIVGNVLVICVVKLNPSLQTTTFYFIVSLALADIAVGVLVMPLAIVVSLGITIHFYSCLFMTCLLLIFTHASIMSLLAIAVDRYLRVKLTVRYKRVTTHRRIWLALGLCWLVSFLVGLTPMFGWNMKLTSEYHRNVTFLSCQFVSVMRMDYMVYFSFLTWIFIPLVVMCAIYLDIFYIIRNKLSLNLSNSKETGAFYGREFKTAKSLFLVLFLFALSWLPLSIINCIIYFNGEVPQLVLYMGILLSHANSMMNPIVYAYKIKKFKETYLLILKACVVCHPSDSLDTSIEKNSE
Procedure, shortened: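 Membranes from CHO cells recombinantly expressing human A2B or A3 receptor. Competition curves use six to ten test-compound concentrations spanning three orders of magnitude, with at least three independent experiments.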

[2] = (§1) Drug level in human liver microsomes treated with 2-(4-(2-(1,3-Dibutyl-2,4-dioxo-1,2,3,4,7,8-hexahydropyrimido[2,1-f]purin-9(6H)-yl)ethyl)phenoxy)-N-(3-(diethylamino)propyl)-acetamide at 50 uM preincubated for 5 mins followed by addition of NADPH regenerating system and measured after 120 mins by UPLC/MS analysis; format: ADME, microsome; conditions: 2 h
Procedure, shortened: (§2)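 Incubations use pooled human (adult male and female) or rat liver microsomes at 1 mg/ml in 0.1 M Tris-HCl pH 7.4 with compound at 50 μM. After 5 min preincubation at 37 °C, an NADPH regenerating system is added to start the reaction. Cold methanol stops it at 120 min; samples are centrifuged and the supernatant analysed by UPLC/MS.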

[3] = as §1, with “rat” for “human”; format: ADME, microsome; conditions: 2 h; procedure, shortened: as §2
Adenosine receptor A1 = target: T2, Adenosine receptor A1 (Rattus norvegicus, UniProt P25099); experiment: Displacement of [3H]CCPA from adenosine A1 receptor in rat brain cortical membranes; format: cell membranes
T2 sequence (P25099 whole entry): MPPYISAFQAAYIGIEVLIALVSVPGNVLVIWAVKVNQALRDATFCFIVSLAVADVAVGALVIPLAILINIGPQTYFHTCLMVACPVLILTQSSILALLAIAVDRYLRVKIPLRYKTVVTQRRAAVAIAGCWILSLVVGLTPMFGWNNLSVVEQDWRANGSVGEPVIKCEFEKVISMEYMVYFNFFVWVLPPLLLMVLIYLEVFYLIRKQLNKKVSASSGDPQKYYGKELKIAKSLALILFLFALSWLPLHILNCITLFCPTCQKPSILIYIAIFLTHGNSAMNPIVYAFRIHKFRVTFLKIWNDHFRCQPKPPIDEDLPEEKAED
Procedure, shortened: (§3)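 Membrane radioligand binding: A1 in rat brain cortical membranes and A2A in rat brain striatal membranes, with human A1 and A2A in recombinant CHO cell membranes. Radioligands are [3H]CCPA for A1 and [3H]MSX-2 for A2A. Full concentration-inhibition curves use six to ten concentrations spanning three orders of magnitude, with at least three independent experiments.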

Adenosine receptor A2a = Adenosine receptor A2a (Rattus norvegicus, UniProt P30543); experiment: Displacement of [3H]MSX-2 from adenosine A2A receptor in rat brain striatal membranes; format: cell membranes, Striatum, Membrane; procedure, shortened: as §3
Adenosine receptor A3 [4] = target: T1, Adenosine receptor A3; experiment: Displacement of [3H]PSB-11 from human adenosine A3 receptor expressed in CHO cell membranes
Procedure, shortened: (§4)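 Membranes from CHO cells recombinantly expressing human A2B or A3 receptor. Radioligands are [3H]PSB-603 for A2B and [3H]PSB-11 for A3. Competition curves use six to ten test-compound concentrations spanning three orders of magnitude, with at least three independent experiments.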

Cytochrome P450 3A4 = Cytochrome P450 3A4 (Homo sapiens, UniProt P08684); experiment: Inhibition of recombinant human CYP3A4 by bioluminescence method; format: ADME
HEK293 = experiment: Cytotoxicity against HEK293 cells assessed as decrease in cell viability after 48 hrs by formazan dye-based EZ4U assay; conditions: Homo sapiens, HEK293, 48 h
Procedure, shortened: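 HEK-293 cells are seeded at 1 × 10^4 per well and grown 24 h to 60% confluence. Compounds (25 mM DMSO stocks) are diluted into medium at final 0.1–250 μM, with DMSO ≤1%, and left 48 h.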

[5] = Metabolic stability in human liver microsomes at 50 uM preincubated for 5 mins followed by addition of NADPH regenerating system and measured after 120 mins by UPLC/MS analysis; format: ADME, microsome; conditions: 2 h; procedure, shortened: as §2
[6] = Metabolic stability in rat liver microsomes at 50 uM preincubated for 5 mins followed by addition of NADPH regenerating system and measured after 120 mins by UPLC/MS analysis; format: ADME, microsome; conditions: 2 h; procedure, shortened: as §2
Adenosine receptor A2b [7] = target: T3, Adenosine receptor A2b (Homo sapiens, UniProt P29275); experiment: Displacement of [3H]PSB-603 from human adenosine A2B receptor expressed in CHO cell membranes
T3 sequence (P29275 whole entry): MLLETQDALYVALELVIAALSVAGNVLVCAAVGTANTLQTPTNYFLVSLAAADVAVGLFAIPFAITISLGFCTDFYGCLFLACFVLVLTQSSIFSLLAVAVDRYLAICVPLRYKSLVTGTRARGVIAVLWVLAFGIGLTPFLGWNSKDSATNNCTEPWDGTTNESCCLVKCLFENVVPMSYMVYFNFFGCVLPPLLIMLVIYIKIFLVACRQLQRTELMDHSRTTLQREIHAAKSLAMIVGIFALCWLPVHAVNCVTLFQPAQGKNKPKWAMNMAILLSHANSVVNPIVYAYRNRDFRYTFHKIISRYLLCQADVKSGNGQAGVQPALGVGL

Adenosine receptor A2b [8] = target: T3, Adenosine receptor A2b; experiment: […] from human adenosine A2B receptor expressed in CHO cell membranes; conditions: in the assay text read “[3H]PSB-603” for “[3H]PSB-602”; procedure, shortened: as §4
[9] = Solubility of compound in water after over night incubation by UV spectroscopic method; format: physicochemical
Procedure, shortened: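 Compound (10 mg, basic form) is suspended in 2 mL water, boiled 5 min, left overnight at 20 °C and filtered. The filtrate is diluted 10–80-fold in MeOH and read by UV in 90% MeOH/H2O. Concentration comes from seven-point standard curves (10^-3 to 10^-1 mg/mL) by linear regression, multiplied by the dilution factor.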

Sequence of Adenosine receptor A2a (P30543 whole entry): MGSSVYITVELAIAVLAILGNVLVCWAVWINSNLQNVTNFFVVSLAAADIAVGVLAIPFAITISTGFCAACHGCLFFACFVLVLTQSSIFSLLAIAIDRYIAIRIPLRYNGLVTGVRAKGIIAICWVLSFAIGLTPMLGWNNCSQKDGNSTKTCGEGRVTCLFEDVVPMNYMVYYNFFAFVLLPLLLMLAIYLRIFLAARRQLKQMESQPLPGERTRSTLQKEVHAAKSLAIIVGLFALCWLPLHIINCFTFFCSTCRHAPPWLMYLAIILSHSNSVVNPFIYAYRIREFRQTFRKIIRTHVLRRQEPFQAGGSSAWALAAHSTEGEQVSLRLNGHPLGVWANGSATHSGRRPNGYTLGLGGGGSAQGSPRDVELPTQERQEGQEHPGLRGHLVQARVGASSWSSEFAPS
Sequence of Cytochrome P450 3A4 (P08684 whole entry): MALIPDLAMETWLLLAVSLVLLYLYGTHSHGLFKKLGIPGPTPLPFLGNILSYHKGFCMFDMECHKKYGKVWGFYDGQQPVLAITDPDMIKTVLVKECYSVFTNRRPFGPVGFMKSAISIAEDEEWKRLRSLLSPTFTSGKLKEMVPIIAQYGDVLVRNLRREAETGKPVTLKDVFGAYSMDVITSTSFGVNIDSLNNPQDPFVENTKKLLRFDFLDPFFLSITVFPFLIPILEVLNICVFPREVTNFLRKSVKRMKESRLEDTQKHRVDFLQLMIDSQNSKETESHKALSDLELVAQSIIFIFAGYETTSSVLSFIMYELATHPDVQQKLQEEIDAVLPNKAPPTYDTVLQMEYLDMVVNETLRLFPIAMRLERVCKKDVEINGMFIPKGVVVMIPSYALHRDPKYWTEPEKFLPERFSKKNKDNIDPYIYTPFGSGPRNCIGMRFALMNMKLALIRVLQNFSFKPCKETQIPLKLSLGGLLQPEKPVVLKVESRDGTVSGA

CCCn1c(=O)c2[nH]c(C34CC5CC(CC3C5)C4)nc2n(CCC)c1=O [ROLOFYLLINE]
Ki (Adenosine receptor A3 [1]): 4390 nM

CCCCn1c(=O)n(CCC(C)O)c(=O)c2c1nc1n2CCCN1CCc1ccc(OCC(=O)NCCCN(CC)CC)cc1 (stereo not drawn)
Drug metabolism [2]: Metabolite_Detected | Drug metabolism [3]: Metabolite_Detected

CCCCn1c(=O)c2c(nc3n2CCCN3CCc2ccc(OCC(=O)NCCN3CCCC3)cc2)n(CCCC)c1=O
Ki (Adenosine receptor A1): 36.6 nM | Ki (Adenosine receptor A2a): 455 nM | Ki (Adenosine receptor A3 [4]): 204 nM | inhibition (INH) (Cytochrome P450 3A4; human, recombinant enzyme): Not Active | IC50 (HEK293): 23400 nM | Stability [5]: Stable | Stability [6]: Stable | Ki (Adenosine receptor A2b [7]): 66.3 nM

CCCCn1c(=O)c2c(nc3n2CCCN3CCc2ccc(OCC(=O)NCCCN(CC)CC)cc2)n(CCCC)c1=O
Ki (Adenosine receptor A1): 24.8 nM | Ki (Adenosine receptor A2a): 318 nM | Ki (Adenosine receptor A2b [8]): 126 nM | Ki (Adenosine receptor A3 [4]): 248 nM | solubility [9]: 632 µM (≈ 385 µg/mL) | IC50 (Cytochrome P450 3A4): 230 nM | IC50 (HEK293): 27300 nM
